The subject of assay [1] is Lassa virus. In words: Antiviral activity against Lassa virus pseudotype containing envelope glycoprotein incorporated in lentivirus infected in human 293T/17 cells by luciferase reporter gene assay. The settings on record: Mammarenavirus lassaense, HEK-293T. Format: functional, organism-based. The gist of the method: (§1)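 Lentivirus-based pseudotypes bearing arenavirus envelope glycoprotein. Each run used three or four replicates per concentration, typically 7 to 14 concentrations spaced 0.25 to 0.7 log apart, up to 50 µM. EC50 per experiment came from a four-parameter one-site dose-response fit. Values across experiments were averaged as geometric means, with relative standard error given as SD/√n relative to the mean.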
(In a reporter assay the amount or activity of a reporter protein is the signal.)

For assay [2], the system named is Sabia virus. Briefly: Antiviral activity against Sabia virus pseudotype containing viral envelope. Format: functional. The gist of the method:
as §1

Assay [3] deals with Tacaribe virus. Briefly: Antiviral activity against Tacaribe virus pseudotype containing viral envelope. Format: functional, organism-based. The conditions noted are these: Mammarenavirus tacaribeense. Summed up: as §1
Assay [4] concerns Guanarito virus. Briefly: Antiviral activity against Guanarito virus pseudotype containing viral envelope. Format: functional. The settings on record: Mammarenavirus guanaritoense. Summed up:
as §1

Assay [5] has as its system Machupo mammarenavirus. In words: Antiviral activity against Machupo virus pseudotype containing viral envelope. The conditions noted are these: Mammarenavirus machupoense. Format: functional. Summed up:
as §1

Assay [6] deals with Junin virus. Briefly: Antiviral activity against Junin virus pseudotype containing viral envelope. Format: functional, organism-based. The conditions noted are these: Mammarenavirus juninense. Summed up:
as §1

For assay [7], the system named is Lassa virus. Briefly: Antiviral activity against Lassa virus by plaque reduction assay. Format: functional, organism-based. The conditions noted are these: Mammarenavirus lassaense. On the technique in general: In a plaque reduction assay, fewer plaques than in the control indicate reduced infectivity or spread.

SMILES strings stand for the structures. The source made the active and inactive calls. The rule behind the calls is not given here.

The term EC50 denotes the concentration that produces a half-maximal response. Low values mean an effect from little substance, high ones a need for much substance.

`C/C(=N\NC(=O)[C@@H]1C[C@H]1c1ccccc1)c1ccc(Cl)c(Cl)c1` (relative stereo): the EC50 in assay [1] stood at 72 nM. In assay [1], `C/C(=N\NC(=O)[C@@H]1C[C@H]1c1ccccc1)c1ccccc1` (relative stereo) registered an EC50 of 47 nM. On the same count and under the same terms, the value for `COc1ccc(/C(C)=N/NC(=O)[C@@H]2C[C@H]2c2ccccc2)cc1OC` (relative stereo) was 450 nM; that for `CC(=O)Nc1ccc(/C(C)=N/NC(=O)[C@@H]2C[C@H]2c2ccccc2)cc1` (relative stereo) was 2.6 nM; that for `C/C(=N\NC(=O)[C@@H]1C[C@H]1c1ccc(C(C)(C)C)cc1)c1ccc(Cl)cc1` (relative stereo) was 6.6 nM. In assay [1], `C/C(=N\NC(=O)[C@@H]1C[C@H]1c1ccc(C(C)(C)C)cc1)c1ccccc1` (relative stereo) gave an EC50 of 15 nM. Still for that read-out and setting: to `C/C(=N\NC(=O)[C@@H]1C[C@H]1c1ccccc1)c1ccc(C2CCCCC2)cc1` (relative stereo) belongs 24 nM; to `C/C(=N\NC(=O)[C@@H]1C[C@H]1c1ccccc1)c1cccc(NC(=O)c2cccs2)c1` (relative stereo), 6300 nM. On the same count and under the same terms, the value for `C/C(=N\NC(=O)[C@@H]1C[C@H]1c1ccc(C(C)(C)C)cc1)c1ccc(F)cc1` (relative stereo) was 16 nM. Regarding `C/C(=N\NC(=O)[C@@H]1C[C@H]1c1ccccc1)c1cccc(C)c1` (relative stereo), in assay [1], the EC50 was determined as 58 nM.

`C/C(=N\NC(=O)[C@@H]1C[C@H]1c1ccccc1)c1ccc(C)c(C)c1` (relative stereo): in assay [1], the EC50 was 3.9 nM. In assay [1], `COc1cccc(/C(C)=N/NC(=O)[C@@H]2C[C@H]2c2ccccc2)c1` (relative stereo) returned an EC50 of 42 nM. The same measure, in the same setting: the value for `C/C(=N\NC(=O)[C@@H]1C[C@H]1c1ccc(C(C)(C)C)cc1)c1cccc(NC(=O)c2ccccc2F)c1` (relative stereo) was 770 nM; that for `C/C(=N\NC(=O)[C@@H]1C[C@H]1c1ccccc1)c1ccccc1Cl` (relative stereo) was 320 nM. Turning to `C/C(=N\NC(=O)[C@@H]1C[C@H]1c1ccccc1)c1ccc(F)cc1` (relative stereo), in assay [1], the 50% effective concentration (EC50) is 52 nM. `C/C(=N\NC(=O)[C@@H]1C[C@H]1c1ccccc1)c1ccc(-c2ccccc2)cc1` (relative stereo) yielded a concentration giving a half-maximal response (EC50) in assay [1] of 1.3 nM.

Consider `C/C(=N\NC(=O)[C@@H]1C[C@H]1c1ccccc1)c1ccccc1O` (relative stereo), for which the EC50 in assay [1] worked out at 570 nM. The same measure, in the same setting: to `COc1ccc(/C(C)=N/NC(=O)[C@@H]2C[C@H]2c2ccccc2)cc1` (relative stereo) belongs 4 nM; to `C/C(=N\NC(=O)[C@@H]1C[C@H]1c1ccccc1)c1ccc(NC(=O)C2CC2)cc1` (relative stereo), 2.1 nM; to `COc1cccc(/C(C)=N/NC(=O)C2CC2)c1`, over 50000 nM. On the same count and under the same terms, to `C/C(=N\NC(=O)[C@@H]1C[C@H]1c1ccccc1)c1ccc(C)cc1C` (relative stereo) belongs 170 nM; to `C/C(=N\NC(=O)[C@@H]1C[C@H]1c1ccccc1)c1cccc(NC(=O)c2ccccc2F)c1` (relative stereo), 9100 nM. Still for that read-out and setting: the value for `C/C(=N\NC(=O)[C@@H]1C[C@H]1c1ccccc1)c1cccc(Br)c1` (relative stereo) was 56 nM; that for `C/C(=N\NC(=O)[C@@H]1C[C@H]1c1ccccc1)c1ccc(C)cc1` (relative stereo) was 9 nM. `C/C(=N\NC(=O)[C@@H]1C[C@H]1c1ccccc1)c1ccc(NC(=O)c2ccco2)cc1`: the EC50 in assay [2] amounted to 130 nM; in assay [3] it was 630 nM; in assay [4], 120 nM; in assay [5], 730 nM; in assay [1], 0.34 nM; in assay [6], 800 nM. In assay [7], the result was Active. In turn, `C/C(=N\NC(=O)[C@@H]1C[C@H]1c1ccccc1)c1cccc(O)c1` (relative stereo) yielded an EC50 in assay [1] of 94 nM. On the same count and under the same terms, to `C/C(=N\NC(=O)[C@@H]1C[C@H]1c1ccccc1)c1ccc(Cl)cc1` (relative stereo) belongs 20 nM. The compound `C/C(=N\NC(=O)[C@@H]1C[C@H]1c1ccccc1)c1ccc(NC(=O)c2ccc(Cl)s2)cc1` (relative stereo) came in with a concentration giving a half-maximal response (EC50) in assay [1] of 0.95 nM.

In assay [1], `C/C(=N\NC(=O)[C@H]1C[C@@H]1c1ccccc1)c1ccc(NC(=O)c2ccco2)cc1` (relative stereo) had an EC50 of 0.34 nM. Take `C/C(=N\NC(=O)[C@@H]1C[C@H]1c1ccccc1)c1ccc(Br)cc1` (relative stereo): the response in assay [1] was half-maximal at 470 nM (EC50).

The compound `C/C(=N\NC(=O)[C@@H]1C[C@H]1c1ccccc1)c1ccc(O)cc1` (relative stereo) yielded a 50% effective concentration (EC50) in assay [1] of 2.3 nM.

Compound `C/C(=N\NC(=O)[C@@H]1C[C@H]1c1ccccc1)c1ccc([N+](=O)[O-])cc1` (relative stereo) yielded a concentration for a half-maximal effect (EC50) in assay [1] of 62 nM. The same measure, in the same setting: the value for `C/C(=N\NC(=O)[C@@H]1C[C@H]1c1ccccc1)c1cccc(C)c1C` (relative stereo) was 800 nM. Same read-out and setting: to `C/C(=N\NC(=O)[C@@H]1C[C@H]1c1ccccc1)c1cccc([N+](=O)[O-])c1` (relative stereo) belongs 250 nM.

Values taken from ChEMBL document CHEMBL2434965, “Lead optimization of an acylhydrazone scaffold possessing antiviral activity against Lassa virus” (Bioorg Med Chem Lett, 2013).
